The source of these data is PubChem BioAssay AID720661 (The Scripps Research Institute Molecular Screening Center, 2013).

Broadly, the EC50 is the midpoint of the concentration-response curve.

The structures appear in SMILES notation. Activity calls are given as the source filed them.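 How the source made its calls: active means EC50 of 10 µM or lower; inactive means EC50 above 10 µM.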

In this assay the test system is 293 cells GAL4-VP16 luciferase reporter, luminescence. Description: GAL4-VP16 luciferase reporter activators, dose response, counter-screen for BRM (SMARCA2) activator project, cell-based, luminescence, late stage (AID 720661). In a few lines:
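System: 293 cells carrying GAL4-VP16 and pGL4.31 reporter / Doses: Ten-point threefold dilution series, top 91.2 µM nominal / Timing: 24 h compound treatment, 37 °C / Measured by: One-Glo luminescence / Read-out basis: EC50 from four-parameter fit of percent activation / Control set: DMSO and SAHA reference wells for normalization / Replication: each concentration tested in triplicate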
Background: Reporter assays use an easily measured gene product as a stand-in for the process of interest.
In the case of `O=C(NCC1(c2nc(-c3ccccc3)cs2)CCOCC1)c1cccc(-c2noc(C(F)(F)F)n2)c1`, the EC50 was > 91.2 µM (inactive).
For `Clc1ccc(Cc2nc(-c3ccccc3)cs2)cc1`, the EC50 was > 91.2 µM (inactive).
For `Cc1nc(NC(=O)c2cccc(Br)c2)sc1C` the value was > 91.2 µM (inactive).
Regarding `Oc1ccccc1OCc1nc2ccccc2s1`, the EC50 is > 91.2 µM (inactive).
For the compound `Cc1cc(C)c2nc(NC(=O)C(C)C)sc2c1`, the EC50 is > 91.2 µM (inactive).
`Cc1ccc(Nc2nc(-c3ccccc3)c(C)s2)cc1`: the EC50 is > 91.2 µM (inactive).
For `COc1ccc(-c2nc(C#N)c(NC3CC3)o2)cc1` the value was > 91.2 µM (inactive).
